Results reported in PubChem BioAssay AID624363 (Broad Institute, 2012).
Where “and” joins values, the source holds several entries; their conditions need not be identical. Equal values may be shown once. Calls of active or inactive are those of the source.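 How the source made its calls: active means in every test run, a falling-signal curve whose half-maximal concentration is at most twice the top tested dose; inconclusive means runs disagree, flat fit at 30 to 70% inhibition, or poor fit; inactive means every test run inactive.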

Tested on: not listed separately
Test: inhibitors of MITF-driven TRPM1 reporter, dose response, cell-based, SK-MEL-5, luciferase, dry powder, set 5 (AID 624363)
Conditions: SK-MEL-5 TRPM1 promoter luciferase reporter, 24 h; at 35 µM (top of the series)
Summary of the method: (§1)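 Material: SK-MEL-5 TRPM1 promoter luciferase reporter cells / Quantity: 2000 reporter cells per well / Incubation: compound exposure 24 h at 37 °C, one day after plating / Benchmarks: parthenolide at 27 µM as positive control / Buffer or medium: phenol red-free DMEM, 10% FBS / Detection: SteadyGlo luciferase luminescence after 5 min at room temperature / Compound: pin-transferred compounds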

Row | SMILES | activity change, negative = inhibition
1 | O=C(NC1=C(N2CCN(c3ccccc3)CC2)C(=O)c2ccccc2C1=O)c1ccccc1 | -32.8% (inactive)
2 | O=C1C(NS(=O)(=O)c2ccc(Br)cc2)=C(N2CCN(c3ccccc3)CC2)C(=O)c2ccccc21 | -44.3% (inactive)
3 | COc1ccc(C2=C(NC(=O)c3ccc4ccccc4c3)C(=O)c3ccccc3C2=O)cc1 | -15.2% (inactive)
4 | C=CCNC1=C(NCC=C)C(=O)c2ccccc2C1=O | -12.8% (inactive)
5 | COc1ccc(C2=C(NC(=O)c3ccc(OC)cc3-c3cccc(OC)c3)C(=O)c3ccccc3C2=O)cc1 | -14.7% (inactive)
6 | O=C(NC1=C(c2ccc(Oc3ccccc3)cc2)C(=O)c2ccccc2C1=O)c1ccccc1 | -5.77% (inactive)

Tested on: SK-MEL-5 TRPM1 promoter luciferase reporter, 24 h
Test: as above
Conditions: not given
Summary of the method: as §1

Row | SMILES | AC50
7 | NC1=C(NS(=O)(=O)c2ccccc2)C(=O)c2ccccc2C1=O | 4.31 µM
8 | C[C@@H](NC1=C(Nc2ccccc2)C(=O)c2ccccc2C1=O)c1ccccc1 | 13.4 µM
9 | C=CCNC1=C(Nc2ccccc2)C(=O)c2ccccc2C1=O | 15.4 µM
10 | O=C(NC1=C(N2CCCCC2)C(=O)c2ccccc2C1=O)c1ccccc1 | 23.3 µM
11 | O=C1C(Nc2ccccc2)=C(N2CCCCC2)C(=O)c2ccccc21 | 6.28 µM
12 | COc1ccc(C2=C(NC(=O)c3ccccc3OC)C(=O)c3ccccc3C2=O)cc1 | 23.7 µM
13 | O=C1C(NS(=O)(=O)c2ccc(Br)cc2)=C(N2CCOCC2)C(=O)c2ccccc21 | 14.4 µM
14 | COc1ccc(C(=O)NC2=C(c3ccc(OC)cc3)C(=O)c3ccccc3C2=O)cc1 | 7.11 µM
15 | O=C(NC1=C(c2ccccc2)C(=O)c2ccccc2C1=O)c1ccc(Br)cc1 | 24.4 µM
16 | C=CCNC1=C(NCCCN(CC)CC)C(=O)c2ccccc2C1=O | 4.6 µM
17 | CN1CCN(C2=C(NS(=O)(=O)c3cccs3)C(=O)c3ccccc3C2=O)CC1 | 3.51 µM
18 | CCN1CCN(C2=C(NC(=O)c3ccc(Br)cc3)C(=O)c3ccccc3C2=O)CC1 | 0.845 µM
19 | COc1ccc(C2=C(NC(=O)c3ccccc3Cl)C(=O)c3ccccc3C2=O)cc1 | 5.18 µM
20 | CCN1c2ccccc2NC2N=C(OC)C(c3ccccc3)C21 (configuration not stated) | 3.74 µM
21 | CNC1=CC(=O)c2ccccc2C1=O | 9.17 µM
22 | O=C(CNc1cccc2ccccc12)N/N=C/c1ccc([N+](=O)[O-])o1 | 3.64 µM
23 | C=CCNC1=C(NS(=O)(=O)c2cccs2)C(=O)c2ccccc2C1=O | 14.2 µM
24 | O=C1C(Nc2ccccc2)=C(c2ccccc2)C(=O)c2ccccc21 | 4.49 µM
25 | NC1=C(NS(=O)(=O)c2ccc(Br)s2)C(=O)c2ccccc2C1=O | 17.5 µM
26 | O=C1C=C(Nc2ccccc2)C(=O)c2ccccc21 | 4.02 µM and 5.21 µM
27 | O=C1C(Nc2ccccc2)=C(N2CCOCC2)C(=O)c2ccccc21 | 12.8 µM and 7.07 µM
28 | COc1cccc(-c2cc(C(=O)NC3=C(Cl)C(=O)c4ccccc4C3=O)ccc2OC)c1 | 3.34 µM

Row | SMILES | AC50
29 | NC1=C(NS(=O)(=O)c2ccc(Br)cc2)C(=O)c2ccccc2C1=O | 8.9 µM
30 | COc1cccc(C2=C(NC(=O)c3ccccc3)C(=O)c3ccccc3C2=O)c1 | 16.6 µM
31 | C=CCNC1=C(NCCCN2CCOCC2)C(=O)c2ccccc2C1=O | 13.9 µM
32 | C=CCNC1=C(N2CCN(C)CC2)C(=O)c2ccccc2C1=O | 3.89 µM
33 | C=CCNC1=C(NS(=O)(=O)c2ccc(Br)cc2)C(=O)c2ccccc2C1=O | 11.9 µM
34 | C=CCNC1=C(N2CCSCC2)C(=O)c2ccccc2C1=O | 3.93 µM
35 | CC(=O)NC1=C(c2ccc(Oc3ccccc3)cc2)C(=O)c2ccccc2C1=O | 19.8 µM
36 | COC1=C(NS(=O)(=O)c2ccccc2)C(=O)c2ccccc2C1=O | 4.93 µM
37 | CC(=O)NC1=C(c2ccccc2)C(=O)c2ccccc2C1=O | 6.67 µM
38 | CCN(CC)CCCNC1=C(N(C)C(C)=O)C(=O)c2ccccc2C1=O | 0.305 µM
39 | COc1ccc(C(=O)NC2=C(c3ccccc3)C(=O)c3ccccc3C2=O)cc1 | 14.4 µM
40 | Cc1ccc(C(=O)NC2=C(c3ccccc3)C(=O)c3ccccc3C2=O)o1 | 3.23 µM
41 | COC1=C(Nc2ccccc2)C(=O)c2ccccc2C1=O | 2.69 µM
42 | O=C1C(NS(=O)(=O)c2cccs2)=C(N2CCCCC2)C(=O)c2ccccc21 | 22.1 µM
43 | O=C1C(NS(=O)(=O)c2cccs2)=C(N2CCOCC2)C(=O)c2ccccc21 | 12.4 µM
44 | C=CCNC1=C(Cl)C(=O)c2ccccc2C1=O | 0.799 µM and 1.88 µM
45 | O=C1C=C(NS(=O)(=O)c2ccccc2)C(=O)c2ccccc21 | 7.45 µM
46 | O=C(NC1=C(N2CCOCC2)C(=O)c2ccccc2C1=O)c1ccccc1 | 8.05 µM
47 | COC1=C(NS(=O)(=O)c2ccc(Br)cc2)C(=O)c2ccccc2C1=O | 7.22 µM
48 | O=C(NC1=C(c2ccc(OC(F)(F)F)cc2)C(=O)c2ccccc2C1=O)c1ccccc1F | 19.9 µM
49 | O=C(NC1=C(c2ccc(OC(F)(F)F)cc2)C(=O)c2ccccc2C1=O)c1ccc(Br)cc1 | 25 µM
50 | COc1ccc(C(=O)NC2=C(c3ccc(OC(F)(F)F)cc3)C(=O)c3ccccc3C2=O)cc1 | 36.2 µM

Row | SMILES | AC50
51 | CCN(CC)CCCNC1=C(Nc2ccccc2)C(=O)c2ccccc2C1=O | 2.17 µM
52 | Cc1nc2ccccc2n1/N=C/c1ccc([N+](=O)[O-])s1 | 4.34 µM
53 | O=C(NC1=C(Cl)C(=O)c2ccccc2C1=O)c1ccccc1 | 0.806 µM
54 | CCN1CCN(C2=C(NS(=O)(=O)c3ccc(Br)s3)C(=O)c3ccccc3C2=O)CC1 | 3.89 µM
55 | COC1=C(NS(=O)(=O)c2cccs2)C(=O)c2ccccc2C1=O | 17.5 µM
56 | O=C(NC1=C(N2CCSCC2)C(=O)c2ccccc2C1=O)c1ccccc1 | 4.96 µM
57 | CC(=O)N(C)C1=C(N2CCOCC2)C(=O)c2ccccc2C1=O | 2.45 µM
58 | CCN1CCN(C2=C(Nc3ccccc3)C(=O)c3ccccc3C2=O)CC1 | 0.809 µM
59 | CN1CCN(C2=C(NC(=O)c3ccc(Br)cc3)C(=O)c3ccccc3C2=O)CC1 | 1.14 µM
60 | CC(=O)NC1=C(c2cccc(Cl)c2)C(=O)c2ccccc2C1=O | 3.67 µM
61 | O=C(NC1=C(N2CCSCC2)C(=O)c2ccccc2C1=O)c1ccc(Br)cc1 | 10.1 µM
62 | CN1CCN(C2=C(NS(=O)(=O)c3ccc(Br)cc3)C(=O)c3ccccc3C2=O)CC1 | 7.58 µM
63 | O=C(NC1=C(c2ccc(OC(F)(F)F)cc2)C(=O)c2ccccc2C1=O)c1ccco1 | 20.9 µM
64 | COc1ccc(C2=C(NC(=O)c3cccc(Cl)c3)C(=O)c3ccccc3C2=O)cc1 | 11 µM
65 | NC1=CC(=O)c2ccccc2C1=O | 1.06 µM
66 | C=CCNC1=C(N2CCCCC2)C(=O)c2ccccc2C1=O | 0.983 µM
67 | O=C1C(NS(=O)(=O)c2ccccc2)=C(c2ccccc2)C(=O)c2ccccc21 | 20.5 µM
68 | C=C1C(=O)OC2C1CC/C(C)=C\CCC1(C)OC21 (configuration not stated) | 3.51 µM
69 | O=C1C(Nc2ccccc2)=C(N2CCSCC2)C(=O)c2ccccc21 | 9.7 µM
70 | CCN1CCN(C2=C(N(C)C(C)=O)C(=O)c3ccccc3C2=O)CC1 | 0.318 µM
71 | O=C1C=C(NS(=O)(=O)c2cccs2)C(=O)c2ccccc21 | 1.71 µM
72 | CC(=O)NC1=C(c2ccc3c(c2)oc2ccccc23)C(=O)c2ccccc2C1=O | 2.15 µM
